Experimental findings from ChEMBL document CHEMBL5154792, “A New Amino Acid for Improving Permeability and Solubility in Macrocyclic Peptides through Side Chain-to-Backbone Hydrogen Bonding” (J Med Chem, 2022) are described below.

Converted amounts (≈) assume the structure as drawn.

Series [1] can be described thus: Thermodynamic solubility of the compound at pH 7.4 after 24 hrs by UPLC-MS analysis. Type of series: physicochemical. The note with it: buffer, read-out: Therm_solubility. In outline:
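10 mM DMSO stocks were dried down, redissolved in PBS pH 7.4 (maximum 2 mM), sonicated 1 h, then gently agitated ~24 h at 37 °C. Filtered through 0.7 µm glass fiber, diluted up to 40-fold in MeCN and quantified by UPLC-MS against standard curves (50 µM to 0.1 µM in DMSO).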

Series [2] can be described thus: Apparent permeability of the compound after 15 hrs by UPLC-MS based PAMPA. It counts as ADME. The note with it: for Papp at 15 h: PAMPA; for Papp: pampa, 15 h. The procedure, abridged: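 Donor: 2 µM peptide in PBS pH 7.4 with 5% DMSO final. Acceptor: 5% DMSO in PBS. Membrane of 1% (w/v) soybean lecithin in n-dodecane. Incubated ~15 h at room temperature (exact time recorded) in a humidified sealed chamber. Donor and acceptor wells quantified by UPLC-MS in quadruplicate. Papp derived from %T (acceptor vs theoretical equilibrium) using membrane area 240 mm2.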
(In general: The PAMPA barrier holds no transporters, so it reflects passive diffusion.)

`COC(=O)CC[C@H]1NC(=O)[C@H]2CCCN2C(=O)[C@H](CC(C)C)NC(=O)[C@H](CC(C)C)NC(=O)[C@@H](CC(C)C)NC(=O)[C@H](CC(C)C)NC1=O`: the solubility thermodynamic at 24 h in series [1] came out at 710 µM (≈ 492 µg/mL). Moreover, the Papp – broadly, the rate of passage across a membrane or cell layer, normalised by area and donor concentration – at 15 h in series [2] was 2 ×10⁻⁶ cm/s.

For the compound `CC(C)C[C@@H]1NC(=O)[C@@H](CC(C)C)NC(=O)[C@@H](CC(C)C)NC(=O)[C@@H](CCC(=O)N2CCCC2)NC(=O)[C@@H](CC(C)C)NC(=O)[C@H]2CCCN2C1=O`, in series [1], the solubility thermodynamic at 24 h came to 450 µM (≈ 329 µg/mL). For the same compound, in series [2], the Papp at 15 h was determined as 1.1 ×10⁻⁶ cm/s.

As to `CC(C)C[C@@H]1NC(=O)[C@@H](CC(C)C)NC(=O)[C@@H](CC(C)C)NC(=O)[C@@H](CCC(=O)N2CCCC2)NC(=O)[C@H]2CCCN2C(=O)[C@H](CC(C)C)NC1=O`, the solubility thermodynamic at 24 h in series [1] amounted to 640 µM (≈ 468 µg/mL). Further, the Papp in series [2] is 1.7 10^-6 cm/s.

For `CC(C)C[C@@H]1NC(=O)[C@@H](CC(C)C)NC(=O)[C@H](CCC(=O)N2CCCC2)NC(=O)[C@@H](CC(C)C)NC(=O)[C@H]2CCCN2C(=O)[C@H](CC(C)C)NC1=O`, in series [1], the solubility thermodynamic at 24 h amounted to 140 µM (≈ 102 µg/mL). In series [2], the Papp at 15 h came to 0.23 ×10⁻⁶ cm/s.

Turning to `CC(C)C[C@@H]1NC(=O)[C@H](CCC(=O)N2CCCC2)NC(=O)[C@@H](CC(C)C)NC(=O)[C@@H](CC(C)C)NC(=O)[C@@H](CC(C)C)NC(=O)[C@H]2CCCN2C1=O`, the solubility thermodynamic at 24 h in series [1] was 510 µM (≈ 373 µg/mL). In addition, in series [2], the Papp at 15 h came out at 0.32 ×10⁻⁶ cm/s.

As to `CC(C)C[C@@H]1NC(=O)[C@@H](CC(C)C)NC(=O)[C@H](CC(C)C)NC(=O)[C@@H](CC(=O)N2CCCC2)NC(=O)[C@H]2CCCN2C(=O)[C@H](CC(C)C)NC1=O`, the solubility thermodynamic at 24 h in series [1] is 670 µM (≈ 481 µg/mL). Moreover, in series [2], the Papp at 15 h was 0.56 ×10⁻⁶ cm/s.

As for `CC(C)C[C@@H]1NC(=O)[C@@H](CC(C)C)NC(=O)[C@@H](CCC(=O)N2CCCC2)NC(=O)[C@@H](CC(C)C)NC(=O)[C@H]2CCCN2C(=O)[C@H](CC(C)C)NC1=O`, the solubility thermodynamic at 24 h in series [1] turned out to be 550 µM (≈ 403 µg/mL). For the same compound, in series [2], the Papp at 15 h was 0.66 ×10⁻⁶ cm/s.

Turning to `CC(C)C[C@@H]1NC(=O)[C@@H](CCC(=O)N2CCCC2)NC(=O)[C@@H](CC(C)C)NC(=O)[C@@H](CC(C)C)NC(=O)[C@@H](CC(C)C)NC(=O)[C@H]2CCCN2C1=O`, in series [1], the solubility thermodynamic at 24 h was 550 µM (≈ 403 µg/mL). The Papp at 15 h in series [2] turned out to be 0.13 ×10⁻⁶ cm/s.

In the case of `CC(C)C[C@@H]1NC(=O)[C@@H](CC(C)C)NC(=O)[C@@H](CC(C)C)NC(=O)[C@@H](CC(C)C)NC(=O)[C@H]2CCCN2C(=O)[C@H](CCC(=O)N2CCCC2)NC1=O`, the solubility thermodynamic at 24 h in series [1] turned out to be 720 µM (≈ 527 µg/mL). For the same compound, the Papp at 15 h in series [2] worked out at 0.66 ×10⁻⁶ cm/s.

In the case of `CC(C)C[C@@H]1NC(=O)[C@@H](CCC(=O)N2CCCC2)NC(=O)[C@@H](CC(C)C)NC(=O)[C@@H](CC(C)C)NC(=O)[C@H]2CCCN2C(=O)[C@H](CC(C)C)NC1=O`, the solubility thermodynamic at 24 h in series [1] worked out at 580 µM (≈ 425 µg/mL). In addition, the Papp at 15 h in series [2] was 0.3 ×10⁻⁶ cm/s.

Take `CC(C)C[C@H]1NC(=O)[C@H]2CCCN2C(=O)[C@H](CCC(=O)N2CCCC2)NC(=O)[C@@H](CC(C)C)NC(=O)[C@@H](CC(C)C)NC(=O)[C@@H](CC(C)C)NC1=O`: in series [1], the solubility thermodynamic at 24 h stood at 560 µM (≈ 410 µg/mL). Also, the Papp at 15 h in series [2] was determined as 1.5 ×10⁻⁶ cm/s.

For the compound `CC(C)C[C@@H]1NC(=O)[C@@H](CC(C)C)NC(=O)[C@H](CC(C)C)NC(=O)[C@@H](CC(C)C)NC(=O)[C@H]2CCCN2C(=O)[C@H](CCC(=O)N2CCCC2)NC1=O`, the solubility thermodynamic at 24 h in series [1] came out at 600 µM (≈ 439 µg/mL). For the same compound, in series [2], the Papp at 15 h came out at 0.18 ×10⁻⁶ cm/s.

As to `CC(C)C[C@@H]1NC(=O)[C@@H](CC(C)C)NC(=O)[C@H](CC(C)C)NC(=O)[C@@H](CCC(=O)N(C)C)NC(=O)[C@H]2CCCN2C(=O)[C@H](CC(C)C)NC1=O`, the solubility thermodynamic at 24 h in series [1] came out at 1660 µM (≈ 1170 µg/mL). The Papp at 15 h in series [2] stood at 0.7 ×10⁻⁶ cm/s.

On to `CC(C)C[C@@H]1NC(=O)[C@@H](CC(C)C)NC(=O)[C@@H](CCC(=O)N2CCCC2)NC(=O)[C@@H](CC(C)C)NC(=O)[C@@H](CC(C)C)NC(=O)[C@H]2CCCN2C1=O`, for which the solubility thermodynamic at 24 h in series [1] came out at 460 µM (≈ 337 µg/mL). Besides, the Papp at 15 h in series [2] worked out at 1.3 ×10⁻⁶ cm/s.

Consider `CC(C)C[C@@H]1NC(=O)[C@@H](CC(C)C)NC(=O)[C@@H](CC(C)C)NC(=O)[C@@H](CC(C)C)NC(=O)[C@H]2CCCN2C(=O)[C@H](CC(C)C)NC1=O`, for which the solubility thermodynamic at 24 h in series [1] was found to be 16 µM (≈ 10.6 µg/mL). The Papp in series [2] was 8.1 10^-6 cm/s.

Take `CC(C)C[C@@H]1NC(=O)[C@@H](CC(C)C)NC(=O)[C@H](CC(C)C)NC(=O)[C@@H](CC(C)C)NC(=O)[C@H]2CCCN2C(=O)[C@H](CC(C)C)NC1=O`: the solubility thermodynamic at 24 h in series [1] was determined as 63 µM (≈ 41.8 µg/mL). Also, the Papp in series [2] is given as 8 10^-6 cm/s.

For `CC(C)C[C@@H]1NC(=O)[C@@H](CC(C)C)NC(=O)[C@H](CC(C)C)NC(=O)[C@@H](CCC(=O)N2CCCC2)NC(=O)[C@H]2CCCN2C(=O)[C@H](CC(C)C)NC1=O`, in series [1], the solubility thermodynamic at 24 h was 730 µM (≈ 534 µg/mL). Further, in series [2], the Papp is given as 1.5 10^-6 cm/s.

As for `CC(C)C[C@@H]1NC(=O)[C@@H](CC(C)C)NC(=O)[C@H](CC(C)C)NC(=O)[C@@H](CC(=O)N(C)C)NC(=O)[C@H]2CCCN2C(=O)[C@H](CC(C)C)NC1=O`, the solubility thermodynamic at 24 h in series [1] is 1120 µM (≈ 775 µg/mL). Moreover, the Papp at 15 h in series [2] came out at 0.28 ×10⁻⁶ cm/s.

Regarding `CC(C)C[C@@H]1NC(=O)[C@@H](CC(C)C)NC(=O)[C@H]2CCCN2C(=O)[C@H](CC(C)C)NC(=O)[C@H](CCC(=O)N2CCCC2)NC(=O)[C@@H](CC(C)C)NC1=O`, the solubility thermodynamic at 24 h in series [1] is 550 µM (≈ 403 µg/mL). Also, the Papp at 15 h in series [2] amounted to 0.28 ×10⁻⁶ cm/s.

As for `CC(C)C[C@@H]1NC(=O)[C@@H](CCC(=O)N2CCCC2)NC(=O)[C@H](CC(C)C)NC(=O)[C@@H](CC(C)C)NC(=O)[C@H]2CCCN2C(=O)[C@H](CC(C)C)NC1=O`, the solubility thermodynamic at 24 h in series [1] came out at 580 µM (≈ 425 µg/mL). Moreover, in series [2], the Papp at 15 h was 0.14 ×10⁻⁶ cm/s.

Take `CC(C)C[C@@H]1NC(=O)[C@@H](CC(C)C)NC(=O)[C@@H](CC(C)C)NC(=O)[C@@H](CC(C)C)NC(=O)[C@@H](CC(C)C)NC(=O)[C@H]2CCCN2C1=O`: the solubility thermodynamic at 24 h in series [1] amounted to 240 µM (≈ 159 µg/mL). The Papp in series [2] is listed as 5.3 10^-6 cm/s.

Turning to `CC(C)C[C@@H]1NC(=O)[C@@H](CC(C)C)NC(=O)[C@@H](CC(C)C)NC(=O)[C@@H](CC(C)C)NC(=O)[C@@H](CCC(=O)N2CCCC2)NC(=O)[C@H]2CCCN2C1=O`, the solubility thermodynamic at 24 h in series [1] is 610 µM (≈ 447 µg/mL). Moreover, in series [2], the Papp was 0.56 10^-6 cm/s.
